Source: PubChem BioAssay (several laboratories)
STEP block: blocks human striatal-enriched tyrosine phosphatase | inhibition, % at 20 µM | hit rate 0.25% among 360,000 | recombinant STEP, OMFP fluorogenic substrate, fluorescence;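 active = inhibition at 20 µM, scaled per plate between control wells, above about 37%, limit read from the data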
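medium = Bis-Tris buffer pH 6.0, 2.5 mM DTT, 0.005% Tween 20 | test system = STEP (striatal-enriched tyrosine phosphatase) enzyme, cell-free | measure = normalized % inhibition | compound dosing = 20 µM, 1% DMSO | also added = 25 µM OMFP | schedule = reaction 20 min, ambient temperature | measured by = fluorescence read at 480 nm ex / 540 nm em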
rCAG binder: r(CAG) repeat RNA binding | TO-PRO-1 dye displacement fluorescence | inhibition, % at 3 µM | hit rate 1.3% among 370,000;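 active = inhibition above the plate cutoff, the mean of all test compounds on that plate plus 3 SD, cut at about 35% in these data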;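 also: higher means more dye released from RNA so lower well fluorescence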
LMPTP block: LMPTP (human) inhibition | P24666 | recombinant LMPTP-A, OMFP fluorogenic substrate, fluorescence intensity | inhibition, % at 20 µM | hit rate 0.22% among 360,000;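 active = compounds that cut the enzyme signal by at least half of the control window in the single-dose screen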
Target sequence (P24666 whole entry, looked up): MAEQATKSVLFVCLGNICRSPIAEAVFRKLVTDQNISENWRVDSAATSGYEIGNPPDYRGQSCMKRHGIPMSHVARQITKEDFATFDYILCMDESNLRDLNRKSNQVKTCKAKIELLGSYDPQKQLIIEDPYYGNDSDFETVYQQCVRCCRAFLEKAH
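material = LMPTP-A | quantity = 0.625 nM enzyme | reagent = OMFP substrate, 400 µM final | buffer or medium = Bis-Tris pH 6.0, DTT, detergent | detection = endpoint fluorescence intensity from OMFP dephosphorylation | dosing = single 20 µM dose | read-out basis = % inhibition relative to no-enzyme and uninhibited control wells | control set = no-enzyme and uninhibited controls | timing = 50 min at room temperature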
NadD block: blocks S. aureus nicotinate mononucleotide adenylyltransferase; hit rate 0.78% among 360,000; AID 602399; inhibition, % at 20 µM; purified NadD enzyme, colorimetric absorbance read-out; in the data active = inhibition above about 26%
Scp-1 inhibitor: blocks human Scp-1 phosphatase activity; hit rate 0.88% among 340,000; Recombinant Scp1, phosphopeptide, malachite green phosphate absorbance; Q9GZU7; AID 493091; inhibition, % at 20 µM;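 active = inhibition above about 50% at 20 µM, limit read from the data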
Target sequence (Q9GZU7 76-261 limits assumed): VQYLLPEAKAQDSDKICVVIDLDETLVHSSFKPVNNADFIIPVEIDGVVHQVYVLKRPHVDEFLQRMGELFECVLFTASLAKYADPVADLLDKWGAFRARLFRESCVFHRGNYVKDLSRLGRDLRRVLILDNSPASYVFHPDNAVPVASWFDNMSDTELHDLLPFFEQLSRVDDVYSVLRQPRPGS
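Test system: SCP-1 phosphatase catalytic domain, residues 76-261 | Compound dosing: One concentration, 20 µM, with 1.0% DMSO | Schedule: 45 min room-temperature reaction, 5 min colour, 30 min stabiliser | Detection: Absorbance at 630 nm | Read-out basis: % inhibition of SCP-1 phosphate liberation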
rCAG bind conf: r(CAG) RNA repeat binding, confirmation | shares compounds with rCAG binder | TO-PRO-1 dye displacement fluorescence | inhibition, % at 3 µM | hit rate 70% among 4,300;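 active = inhibition above a per-plate cutoff, the mean inhibition of sample wells plus 3 SD, cut at about 35% in these data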;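 also: loss of TO-PRO-1 fluorescence as compound displaces dye from 1x1 AA loop RNA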
dCAG dye counter: counter-screen for rCAG RNA binders: DNA CAG dye complex inhibitors; inhibition, % at 3 µM; shares compounds with rCAG binder; hit rate 94% among 4,300; d(CAG) DNA oligo TO-PRO-1 dye displacement, fluorescence;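 active = inhibition above its plate's cutoff, the mean test-well inhibition plus 3 SD, cut at about 4.8% in these data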;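 also: hits displace the dye from DNA and so lower well fluorescence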
dCAG dye DR: DNA CAG dye complex inhibition, dose response counter-screen; shares compounds with rCAG binder; DNA CAG/GTC duplex TO-PRO-1 dye displacement fluorescence; IC50, µM; hit rate 20% among 250; in the data active = IC50 below about 10 µM
Large screens that a line does not name were inactive (follow-up assays come after a bar, where shown). Hits are enriched below; roughly 2.6% of the tested compounds scored in any of these assays.

CCOC(=O)[C@@]12CCCC=C1N(CCc1ccc(Cl)cc1)C(=O)[C@H]2CC(=O)NCCc1ccccc1OC	none (no result: STEP block, LMPTP block, NadD block, Scp-1 inhibitor)
CCCCCCCCCCCC(=O)NC(Cc1ccc(OC)c([N+](=O)[O-])c1)C(=O)O (centres undefined)	rCAG binder 44 | rCAG bind conf 43 | dCAG dye counter 9.2
Cc1noc(NS(=O)(=O)c2ccc(NC(=O)CCC3CCCCC3)cc2)c1C	rCAG binder 45 | rCAG bind conf 46 | dCAG dye counter 8.6 | dCAG dye DR inactive
C=CCNC(=O)NC[C@@]1(C(=O)OC)CC(=O)N(C)[C@@H]1c1ccccc1	none (no result: STEP block, LMPTP block, NadD block, Scp-1 inhibitor)
CC(C)(C)c1ccc(OCC(=O)Nc2ccc(C(=O)Nc3ccccc3C(=O)O)cc2)cc1	rCAG binder 42.6 | rCAG bind conf 88.2 | dCAG dye counter 67.3
CNc1nc(-c2ccc3c(c2)CCN3C(=O)c2cccc(F)c2)cs1	none
COc1ccc2[nH]c(C(=O)O)c(NS(=O)(=O)c3ccc(C)c(C)c3)c2c1	rCAG binder 43.5 | rCAG bind conf inactive | dCAG dye counter 5.9
COc1cccc([C@@H]2CC=C(C(=O)O)[C@H](c3ccc(F)cc3)N2S(=O)(=O)c2ccc(C)cc2)c1	rCAG binder 45.5 | rCAG bind conf 37.1 | dCAG dye counter 9.3
Cc1cc(NC(=O)Cc2cccs2)no1	rCAG binder 39.9, LMPTP block 55.0, Scp-1 inhibitor 83.6 | rCAG bind conf 35.0 | dCAG dye counter 23.0
CC(C)=CCC/C(C)=C/CNCC(=O)N1c2ccccc2[C@]2(c3ccccc3)C[C@@H]3C(=O)N(C/C=C(\C)CCC=C(C)C)CC(=O)N3[C@H]12	none (no result: STEP block, LMPTP block, NadD block, Scp-1 inhibitor)
CC1CN(C(=O)c2cccc(S(=O)(=O)Nc3cc(Cl)ccc3Cl)c2)CC(C)O1 (centres undefined)	rCAG binder 41 | rCAG bind conf inactive | dCAG dye counter 5.5
S=c1[nH]nc(-c2ccccc2)n1/N=C/c1cccc(Br)c1	none
COc1ccc(C2CC(c3ccccc3)=NN2c2ccccc2)c(C(=O)O)c1OC (centres undefined)	rCAG binder 46.2 | rCAG bind conf 59.1 | dCAG dye counter 15.6
CCOc1ccc([C@@H]2CC=C(C(=O)O)[C@H](c3ccc(Cl)cc3)N2S(=O)(=O)c2ccc(C)cc2)cc1	rCAG binder 59 | rCAG bind conf 74 | dCAG dye counter 37
O=C(Nc1ccc(S(=O)(=O)Nc2nccs2)cc1)c1ccc(F)c(S(=O)(=O)N2CCOCC2)c1	rCAG binder 45 | rCAG bind conf 37 | dCAG dye counter 16
CCOC(=O)/C(C(=O)Nc1ccccc1Cl)=C1/NC(C)(C)Cc2ccccc21	none
CCC(Sc1nc2ccsc2c(=O)n1Cc1ccc(C(=O)O)cc1)C(=O)Nc1cccc(OC)c1 (centres undefined)	rCAG binder 46 (no result: Scp-1 inhibitor) | rCAG bind conf 36 | dCAG dye counter 11
C/C(=N\NC(=O)c1ccc(Cl)c(S(=O)(=O)Nc2ccccc2Cl)c1)c1ccncc1	rCAG binder 51 | rCAG bind conf 41 | dCAG dye counter 11
COc1cc(/C=C2/S/C(=N/S(=O)(=O)Cc3ccccc3)NC2=O)c([N+](=O)[O-])cc1OC	rCAG binder 73 | rCAG bind conf 67 | dCAG dye counter 29
CCOC(=O)c1sc(N2C(=O)C(O)=C(C(=O)c3ccco3)C2c2cccc([N+](=O)[O-])c2)nc1C (centres undefined)	rCAG binder 70 | rCAG bind conf 82 | dCAG dye counter 50
COc1ccccc1OCC(=O)Nc1ccc(NC(=O)COc2ccccc2OC)cc1	none
O=C(O)c1ccccc1NS(=O)(=O)c1cccc(C(F)(F)F)c1	none
CCOc1cc(/C=N/N=C2/NC(=O)C(CC(=O)O)S2)ccc1OS(=O)(=O)c1ccc(C)cc1 (centres undefined)	rCAG binder 56 | rCAG bind conf 36 | dCAG dye counter 9.7
CC1(C(=O)NS(=O)(=O)Cc2cccc(Cl)c2)CCN1C(=O)Cc1ccc(-c2ccccc2)cc1 (centres undefined)	rCAG binder 72 (no result: Scp-1 inhibitor) | rCAG bind conf 70 | dCAG dye counter 29 | dCAG dye DR inactive
COc1ccc(Cl)c(NC(=O)C/C(C)=N/NC(=O)CCc2ccccc2)c1	rCAG binder 37 | rCAG bind conf inactive | dCAG dye counter inactive
O=C(NNC(=S)NC1CCCCC1)c1cccc(S(=O)(=O)Nc2ccccc2Cl)c1	rCAG binder 56 | rCAG bind conf 51 | dCAG dye counter 19
COc1ccc(-n2c(SCC(=O)NN=Cc3c(O)ccc4ccccc34)nnc2-c2ccc(C(C)(C)C)cc2)cc1	none (no result: STEP block, LMPTP block, NadD block, Scp-1 inhibitor)
CC1(C(=O)NS(=O)(=O)c2ccc(C#N)cc2)CCN1C(=O)Cc1ccc(-c2ccccc2)cc1 (centres undefined)	rCAG binder 42 (no result: Scp-1 inhibitor) | rCAG bind conf 43 | dCAG dye counter 11
S=c1[nH]nc(-c2n[nH]c3c2CCC3)n1N=Cc1ccc(OCc2ccccc2)cc1	rCAG binder 38 (no result: STEP block, LMPTP block, NadD block, Scp-1 inhibitor) | rCAG bind conf 43 | dCAG dye counter 14
Cc1onc(-c2c(F)cccc2Cl)c1C(=O)Nc1cc(S(=O)(=O)N2CCCCC2)ccc1O	rCAG binder 52.1 | rCAG bind conf 36.3 | dCAG dye counter 12.2
CC(C)OC(=O)c1c(NC(=O)C2CC=CCC2C(=O)O)sc2c1CCCCC2 (centres undefined)	rCAG binder 56 | rCAG bind conf 68 | dCAG dye counter 22
O=C1C(Cl)=C(NS(=O)(=O)c2ccc([N+](=O)[O-])cc2)C(=O)c2ccccc21	rCAG binder 38 | rCAG bind conf inactive | dCAG dye counter 5.3
CC(C)[C@H](NC(=O)[C@H](Cc1ccccc1)NC(=O)OC(C)(C)C)C(=O)N1CCC2CCN(S(=O)(=O)c3ccccc3)CC21 (some centres undefined)	none (no result: STEP block, LMPTP block, NadD block, Scp-1 inhibitor)
Cc1cc(NS(=O)(=O)c2ccc(NC(=O)COc3ccc(Cl)cc3Cl)cc2)no1	rCAG binder 55.0 | rCAG bind conf 41.8 | dCAG dye counter 12.1
CCOC(=O)c1c(NC(=O)C2C3C=CC(C3)C2C(=O)O)sc2c1CCCC2 (centres undefined)	rCAG binder 37 | rCAG bind conf 50 | dCAG dye counter 11 | dCAG dye DR inactive
CCCCc1cc(=O)oc2cc(C)cc(OCC(=O)N[C@@H](CSCc3ccccc3)C(=O)O)c12	rCAG binder 39 | rCAG bind conf 47 | dCAG dye counter 12
CC1(C(=O)NS(=O)(=O)Cc2cccc(Cl)c2)CCN1C(=O)CCc1ccccc1 (centres undefined)	none (no result: Scp-1 inhibitor)
CCCCNS(=O)(=O)CC1NCc2cc(F)ccc21 (centres undefined)	none (no result: STEP block, LMPTP block, NadD block, Scp-1 inhibitor)
